Measurements pooled from the literature.
Compare with care: the assays were run in different laboratories.
Target: Myosin light chain kinase (MYLK3, Homo sapiens, UniProt Q32MK0)
One construct used (Q32MK0 1-819): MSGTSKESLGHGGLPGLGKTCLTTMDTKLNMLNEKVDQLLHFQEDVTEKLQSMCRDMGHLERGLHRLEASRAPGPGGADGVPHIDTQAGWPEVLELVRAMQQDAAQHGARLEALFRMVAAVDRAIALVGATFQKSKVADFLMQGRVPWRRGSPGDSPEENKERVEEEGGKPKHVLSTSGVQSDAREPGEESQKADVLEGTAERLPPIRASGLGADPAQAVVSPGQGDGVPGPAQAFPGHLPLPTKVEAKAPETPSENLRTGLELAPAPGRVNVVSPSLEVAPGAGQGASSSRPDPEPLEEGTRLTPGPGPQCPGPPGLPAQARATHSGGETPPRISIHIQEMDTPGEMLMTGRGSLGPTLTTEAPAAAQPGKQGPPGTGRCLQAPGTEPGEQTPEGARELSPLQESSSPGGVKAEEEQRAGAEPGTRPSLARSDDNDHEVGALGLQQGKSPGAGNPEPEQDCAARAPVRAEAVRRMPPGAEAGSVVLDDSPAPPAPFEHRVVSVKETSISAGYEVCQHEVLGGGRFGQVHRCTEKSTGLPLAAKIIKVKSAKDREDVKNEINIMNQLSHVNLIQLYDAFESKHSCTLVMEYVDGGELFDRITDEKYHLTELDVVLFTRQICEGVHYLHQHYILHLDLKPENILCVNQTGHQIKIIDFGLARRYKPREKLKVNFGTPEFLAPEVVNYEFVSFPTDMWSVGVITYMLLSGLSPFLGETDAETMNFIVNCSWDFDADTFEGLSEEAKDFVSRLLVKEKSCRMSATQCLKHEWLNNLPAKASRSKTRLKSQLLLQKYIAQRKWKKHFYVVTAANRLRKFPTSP

`Nc1ncnc2occ(-c3ccc(NC(=O)Nc4cc(C(F)(F)F)ccc4F)cc3)c12` gave a remaining signal of 0.15% (cell-free assay, inhibitor; 20 µM).
For `CO[C@@H](C)c1c(Nc2ccc([C@@H](N(C)C(=O)C3CCS(=O)(=O)CC3)C(F)(F)F)cc2)cnc2cc(Cl)nn12`, the remaining binding was 87% (cell-free assay, competition with immobilised ligand; 1 µM).
The remaining activity of `CC(C)(C)c1nc(-c2cccc(NS(=O)(=O)c3c(F)cccc3F)c2F)c(-c2ccnc(N)n2)s1` is reported as 100% (enzyme activity, inhibitor, radiometric; 1 µM).
For `Cc1cnn2ncc(-c3ccnc(N(C)C)n3)c2c1`, the remaining binding was 96% (binding; 1 µM).
`CC(C)(O)[C@H]1CC[C@H](Nc2ccc3ncc(-c4cccc(C(F)(F)F)c4)n3n2)CC1` has a remaining activity of 100% (enzyme activity, inhibitor; 1 µM).
The remaining binding of `O=C1CCc2cc(Nc3cc(OC4CCOCC4)c([N+](=O)[O-])cc3Cl)ccc2N1` is reported as 100% (cell-free assay, competition with immobilised ligand; 1 µM).
`Cc1ccc(C(=O)Nc2ccc(CN3CCN(C)CC3)c(C(F)(F)F)c2)cc1C#Cc1cnc2cccnn12` gave a remaining activity of 99% (enzyme activity, inhibitor; 23.5 nM).
The remaining activity of `CC(C)(C)c1nc2c(s1)c1nc(N)ncc1c1ccc(NS(=O)(=O)c3c(F)cccc3F)c(F)c12` is reported as 93% (enzyme activity, inhibitor, radiometric; 1 µM).
With `F[C@@H]1CCN(c2nccc(-c3cnn4ncccc34)n2)C1` the remaining binding was 100% (binding; 1 µM).
With `O=C(Nc1cnn(-c2csc(C(=O)NC3COC3)c2)c1)Nc1ccccc1Cl` the remaining activity was 95.1% (enzyme activity, inhibitor; 5 µM).
